According to ChEMBL document CHEMBL3352487, “Synthesis, antibacterial activity, and biological evaluation of formyl hydroxyamino derivatives as novel potent peptide deformylase inhibitors against drug-resistant bacteria” (Eur J Med Chem, 2014):
≈ marks a conversion by molar mass, not a printed value.

How the values were obtained:
Staphylococcus aureus [1] = assay: Antimicrobial activity against Staphylococcus aureus isolate Ealing 32 after 24 hrs by broth microdilution method; type: functional; details: isolate Ealing 32, 24 h
In short: (§1)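 Broth microdilution following NCCLS M7-A4; ATCC strains and clinical isolates from a provincial hospital.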

Staphylococcus aureus [2] = assay: Antimicrobial activity against Staphylococcus aureus isolate Smith ATCC 13709 after 24 hrs by broth microdilution method; type: functional; details: isolate Smith ATCC 13709, 24 h
In short: (§2)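 Broth microdilution following NCCLS M7-A4, using ATCC strains and clinical isolates from a provincial hospital.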

Staphylococcus aureus [3] = assay: Antimicrobial activity against Staphylococcus aureus isolate CL 938 after 24 hrs by broth microdilution method; type: functional; details: isolate CL 938, 24 h; in short: as §1
Staphylococcus aureus [4] = assay: Antimicrobial activity against Staphylococcus aureus isolate NEQAS 4158 after 24 hrs by broth microdilution method; type: functional; details: isolate NEQAS 4158, 24 h; in short: as §1
Staphylococcus aureus [5] = assay: Antimicrobial activity against Staphylococcus aureus isolate 929035 after 24 hrs by broth microdilution method; type: functional; details: isolate 929035, 24 h; in short: as §1
Staphylococcus aureus [6] = assay: Antimicrobial activity against Staphylococcus aureus isolate CARTER 37 after 24 hrs by broth microdilution method; type: functional; details: isolate CARTER 37, 24 h; in short: as §2
Staphylococcus aureus [7] = assay: Antimicrobial activity against Staphylococcus aureus isolate RN1024 after 24 hrs by broth microdilution method; type: functional; details: isolate RN1024, 24 h; in short: as §2
Staphylococcus aureus [8] = assay: Antimicrobial activity against Staphylococcus aureus isolate RN1030 after 24 hrs by broth microdilution method; type: functional; details: isolate RN1030, 24 h; in short: as §2
Staphylococcus aureus [9] = assay: Antimicrobial activity against Staphylococcus aureus isolate MILES HALL after 24 hrs by broth microdilution method; type: functional; in short: as §2
Staphylococcus aureus [10] = assay: Antimicrobial activity against Staphylococcus aureus isolate F89 after 24 hrs by broth microdilution method; type: functional; details: isolate F89, 24 h; in short: as §1
Staphylococcus aureus [11] = assay: Antimicrobial activity against Staphylococcus aureus isolate OGA833 after 24 hrs by broth microdilution method; type: functional; details: isolate OGA833, 24 h; in short: as §1
Staphylococcus aureus [12] = assay: Antimicrobial activity against Staphylococcus aureus ATCC 29213 after 24 hrs by broth microdilution method; type: functional; details: ATCC 29213, 24 h; in short: as §1
Staphylococcus aureus [13] = assay: Antimicrobial activity against Staphylococcus aureus isolate 306 after 24 hrs by broth microdilution method; type: functional; details: isolate 306, 24 h; in short: as §1
Staphylococcus aureus [14] = assay: Antimicrobial activity against Staphylococcus aureus isolate Ealing 23 after 24 hrs by broth microdilution method; type: functional; details: isolate Ealing 23, 24 h; in short: as §2
Staphylococcus aureus [15] = assay: Antimicrobial activity against Staphylococcus aureus isolate 929003 after 24 hrs by broth microdilution method; type: functional; details: isolate 929003, 24 h; in short: as §1
Staphylococcus aureus [16] = assay: Antimicrobial activity against Staphylococcus aureus isolate NEQAS 4026 after 24 hrs by broth microdilution method; type: functional; details: isolate NEQAS 4026, 24 h; in short: as §1
Staphylococcus aureus [17] = assay: Antimicrobial activity against Staphylococcus aureus isolate RN4220 pmz1 after 24 hrs by broth microdilution method; type: functional; details: isolate RN4220 pmz1, 24 h; in short: as §2
Staphylococcus aureus [18] = assay: Antimicrobial activity against Staphylococcus aureus isolate 934334 after 24 hrs by broth microdilution method; type: functional; details: isolate 934334, 24 h; in short: as §1
Staphylococcus aureus [19] = assay: Antimicrobial activity against Staphylococcus aureus isolate 934335 after 24 hrs by broth microdilution method; type: functional; details: isolate 934335, 24 h; in short: as §1
Staphylococcus aureus [20] = assay: Antimicrobial activity against Staphylococcus aureus isolate CL 939 after 24 hrs by broth microdilution method; type: functional; details: isolate CL 939, 24 h; in short: as §2
Staphylococcus aureus [21] = assay: Antimicrobial activity against Staphylococcus aureus isolate 934324 after 24 hrs by broth microdilution method; type: functional; details: isolate 934324, 24 h; in short: as §1
Staphylococcus aureus [22] = assay: Antimicrobial activity against Staphylococcus aureus isolate MN 1255 after 24 hrs by broth microdilution method; type: functional; details: isolate MN 1255, 24 h; in short: as §1
Staphylococcus aureus [23] = assay: Antimicrobial activity against Staphylococcus aureus isolate RUSSELL after 24 hrs by broth microdilution method; type: functional; in short: as §2
Staphylococcus aureus [24] = assay: Antimicrobial activity against Staphylococcus aureus isolate 934387 after 24 hrs by broth microdilution method; type: functional; details: isolate 934387, 24 h; in short: as §2
Staphylococcus aureus [25] = assay: Antimicrobial activity against Staphylococcus aureus isolate CL 1033 after 24 hrs by broth microdilution method; type: functional; details: isolate CL 1033, 24 h; in short: as §1
[26] = Stability of the compound in artificial gastric juice measured every 2 hrs for 12 hrs by HPLC analysis; type: ADME; details: simulated gi fluid
[27] = Cmax in Sprague-Dawley rat at 25 mg/kg, po; type: ADME, organism-based; set-up: dose 25 mg/kg, route oral; details: in vivo
[28] = Mean residence time (0 to t) in Sprague-Dawley rat at 5 mg/kg, iv; type: ADME, organism-based; set-up: dose 5 mg/kg, route intravenous; details: in vivo
[29] = Half life in Sprague-Dawley rat at 25 mg/kg, po; type: ADME, organism-based; set-up: dose 25 mg/kg, route oral; details: in vivo
Escherichia coli [30] = assay: Antimicrobial activity against Escherichia coli isolate 1 after 24 hrs by broth microdilution method; type: functional; details: isolate 1, 24 h; in short: as §1
[31] = Volume of distribution at steady state in Sprague-Dawley rat at 5 mg/kg, iv; type: ADME, organism-based; set-up: dose 5 mg/kg, route intravenous; details: in vivo, read-out: Vdss
Staphylococcus aureus [32] = assay: Antimicrobial activity against methicillin-susceptible Staphylococcus aureus after 24 hrs by broth microdilution method; type: functional; in short: as §1
[33] = Solubility of the compound in artificial intestinal juice measured every 2 hrs for 12 hrs by HPLC analysis; type: physicochemical; details: simulated gi fluid
hERG (KCNH2) [34] = target: T1, hERG (KCNH2) (Homo sapiens, UniProt Q12809); assay: Inhibition of human ERG at 1 uM
T1 sequence (Q12809 whole entry): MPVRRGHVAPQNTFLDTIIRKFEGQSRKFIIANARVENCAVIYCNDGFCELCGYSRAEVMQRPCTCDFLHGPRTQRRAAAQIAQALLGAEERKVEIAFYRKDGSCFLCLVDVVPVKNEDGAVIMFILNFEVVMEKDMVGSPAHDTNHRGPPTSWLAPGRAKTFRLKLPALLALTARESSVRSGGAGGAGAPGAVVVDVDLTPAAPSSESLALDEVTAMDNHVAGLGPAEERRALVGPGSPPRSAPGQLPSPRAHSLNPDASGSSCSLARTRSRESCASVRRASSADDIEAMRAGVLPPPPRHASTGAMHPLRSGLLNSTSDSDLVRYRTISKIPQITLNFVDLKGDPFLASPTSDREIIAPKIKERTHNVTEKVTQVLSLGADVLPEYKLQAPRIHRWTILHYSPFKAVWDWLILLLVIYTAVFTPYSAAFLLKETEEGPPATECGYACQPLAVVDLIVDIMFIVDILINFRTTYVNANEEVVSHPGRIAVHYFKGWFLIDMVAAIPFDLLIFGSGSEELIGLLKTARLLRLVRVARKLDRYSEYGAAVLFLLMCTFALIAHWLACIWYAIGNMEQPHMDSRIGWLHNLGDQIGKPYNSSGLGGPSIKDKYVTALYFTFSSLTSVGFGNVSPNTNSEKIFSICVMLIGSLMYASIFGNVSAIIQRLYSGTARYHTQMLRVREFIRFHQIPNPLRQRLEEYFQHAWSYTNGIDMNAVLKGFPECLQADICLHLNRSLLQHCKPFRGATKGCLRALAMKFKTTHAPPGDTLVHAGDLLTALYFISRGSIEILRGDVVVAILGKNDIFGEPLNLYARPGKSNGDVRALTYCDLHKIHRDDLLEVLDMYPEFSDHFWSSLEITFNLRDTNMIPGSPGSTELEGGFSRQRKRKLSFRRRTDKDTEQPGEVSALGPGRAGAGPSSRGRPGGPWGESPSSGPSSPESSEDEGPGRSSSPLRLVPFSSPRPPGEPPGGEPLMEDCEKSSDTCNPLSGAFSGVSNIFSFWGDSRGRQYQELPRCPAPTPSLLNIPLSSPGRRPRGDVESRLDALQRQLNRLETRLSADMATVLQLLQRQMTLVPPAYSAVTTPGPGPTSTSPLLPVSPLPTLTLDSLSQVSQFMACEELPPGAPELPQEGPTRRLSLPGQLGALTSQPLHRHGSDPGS

[35] = AUC (0 to infinity) in Sprague-Dawley rat at 25 mg/kg, po; type: ADME, organism-based; set-up: dose 25 mg/kg, route oral, time infinity; details: plasma
[36] = system: Staphylococcus epidermidis; assay: Antimicrobial activity against Staphylococcus epidermidis after 24 hrs by broth microdilution method; type: functional; in short: as §1
Staphylococcus aureus [37] = assay: Antimicrobial activity against Staphylococcus aureus after 24 hrs by broth microdilution method; type: functional; in short: as §1
Staphylococcus aureus [38] = assay: Antimicrobial activity against methicillin-resistant Staphylococcus aureus after 24 hrs by broth microdilution method; type: functional; in short: as §2
[39] = AUC (0 to infinity) in Sprague-Dawley rat at 5 mg/kg, iv; type: ADME, organism-based; set-up: time infinity, dose 5 mg/kg, route intravenous; details: plasma
[40] = AUC (0 to t) in Sprague-Dawley rat at 25 mg/kg, po; type: ADME, organism-based; set-up: dose 25 mg/kg, route oral; details: plasma
[41] = AUC (0 to t) in Sprague-Dawley rat at 5 mg/kg, iv; type: ADME, organism-based; set-up: dose 5 mg/kg, route intravenous; details: plasma
Escherichia coli [42] = assay: Antimicrobial activity against Escherichia coli isolate 2 after 24 hrs by broth microdilution method; type: functional; details: isolate 2, 24 h; in short: as §1
[43] = Stability of the compound in artificial intestinal juice measured every 2 hrs for 12 hrs by HPLC analysis; type: physicochemical; details: simulated gi fluid
[44] = Oral bioavailability in Sprague-Dawley rat at 25 mg/kg; type: ADME, organism-based; details: in vivo
[45] = Half life in Sprague-Dawley rat at 5 mg/kg, iv; type: ADME, organism-based; set-up: dose 5 mg/kg, route intravenous; details: in vivo
[46] = Mean residence time (0 to t) in Sprague-Dawley rat at 25 mg/kg, po; type: ADME, organism-based; set-up: dose 25 mg/kg, route oral; details: in vivo
[47] = Clearance in Sprague-Dawley rat at 5 mg/kg, iv; type: ADME, organism-based; set-up: dose 5 mg/kg, route intravenous; details: in vivo
hERG (KCNH2) [48] = target: T1, hERG (KCNH2); assay: Inhibition of human ERG at 10 uM
[49] = Solubility of the compound in artificial gastric juice measured every 2 hrs for 12 hrs by HPLC analysis; type: ADME; details: simulated gi fluid
[50] = Tmax in Sprague-Dawley rat at 25 mg/kg, po; type: ADME, organism-based; set-up: dose 25 mg/kg, route oral; details: in vivo

## C/C(=C\C(=O)OCCCCCCCCC(=O)O)C[C@@H]1OC[C@H](C[C@@H]2O[C@H]2[C@@H](C)[C@H](C)O)[C@@H](O)[C@H]1O [MUPIROCIN]
Staphylococcus aureus [1]
  MIC: > 16 µg/mL
Staphylococcus aureus [2]
  MIC: 0.06 µg/mL (≈ 0.12 µM)
Staphylococcus aureus [3]
  MIC: 0.25 µg/mL (≈ 0.499 µM)
Staphylococcus aureus [4]
  MIC: 0.25 µg/mL (≈ 0.499 µM)
Staphylococcus aureus [5]
  MIC: 0.25 µg/mL (≈ 0.499 µM)
Staphylococcus aureus [6]
  MIC: > 16 µg/mL
Staphylococcus aureus [7]
  MIC: 0.25 µg/mL (≈ 0.499 µM)
Staphylococcus aureus [8]
  MIC: 0.25 µg/mL (≈ 0.499 µM)
Staphylococcus aureus [9]
  MIC: > 16 µg/mL
Staphylococcus aureus [10]
  MIC: > 16 µg/mL
Staphylococcus aureus [11]
  MIC: > 16 µg/mL
Staphylococcus aureus [12]
  MIC: 0.25 µg/mL (≈ 0.499 µM)
Staphylococcus aureus [13]
  MIC: > 16 µg/mL
Staphylococcus aureus [14]
  MIC: > 16 µg/mL
Staphylococcus aureus [15]
  MIC: 0.25 µg/mL (≈ 0.499 µM)
Staphylococcus aureus [16]
  MIC: > 16 µg/mL
Staphylococcus aureus [17]
  MIC: > 16 µg/mL
Staphylococcus aureus [18]
  MIC: 0.25 µg/mL (≈ 0.499 µM)
Staphylococcus aureus [19]
  MIC: 0.25 µg/mL (≈ 0.499 µM)
Staphylococcus aureus [20]
  MIC: 0.25 µg/mL (≈ 0.499 µM)
Staphylococcus aureus [21]
  MIC: 0.25 µg/mL (≈ 0.499 µM)
Staphylococcus aureus [22]
  MIC: 0.25 µg/mL (≈ 0.499 µM)
Staphylococcus aureus [23]
  MIC: 0.25 µg/mL (≈ 0.499 µM)
Staphylococcus aureus [24]
  MIC: 0.25 µg/mL (≈ 0.499 µM)
Staphylococcus aureus [25]
  MIC: 0.25 µg/mL (≈ 0.499 µM)

## CCCC[C@H](CN(O)C=O)C(=O)N1CC=C[C@H]1C(=O)Nc1ncc(C)s1
[26]
  Stability: Stable
[27]
  Cmax: 12400 ng/mL
[28]
  MRT last: 0.952 h
[29]
  half-life: 2.56 h
Escherichia coli [30]
  MIC: 32 µg/mL (≈ 84.1 µM)
[31]
  Vd: 1.01 L/kg
Staphylococcus aureus [32]
  MIC: 0.25 µg/mL (≈ 0.657 µM)
[33]
  solubility: soluble
hERG (KCNH2) [34]
  inhibition at 1 µM: 5.7%
[35]
  AUC(0-inf): 21900 ng·h/mL
[36]
  MIC: 0.25 µg/mL (≈ 0.657 µM)
Staphylococcus aureus [37]
  MIC: 0.0625 µg/mL (≈ 0.164 µM)
Staphylococcus aureus [38]
  MIC: 0.125 µg/mL (≈ 0.329 µM)
[39]
  AUC(0-inf): 4930 ng·h/mL
[40]
  AUC(0-t): 21800 ng·h/mL
[41]
  AUC(0-t): 4920 ng·h/mL
Escherichia coli [42]
  MIC: 16 µg/mL (≈ 42.1 µM)
[43]
  Stability: Stable
[44]
  bioavailability: 88.7%
[45]
  half-life: 4.08 h
[46]
  MRT last: 2.45 h
[47]
  clearance: 17 mL/min/kg
hERG (KCNH2) [48]
  inhibition at 10 µM: 5.5%
[49]
  solubility: soluble
[50]
  Tmax: 0.625 h
